Laboratory results taken from ChEMBL document CHEMBL4619783, “Identification and Optimization of a Series of 8-Hydroxy Naphthyridines with Potent In Vitro Antileishmanial Activity: Initial SAR and Assessment of In Vivo Activity” (J Med Chem, 2020).
Converted amounts (≈) assume the structure as drawn.

Legend:
[1] = Kinetic aqueous solubility of the compound; type: physicochemical; details: buffer; for solubility kinetic: read-out: Kinetic_solubility
[2] = Intrinsic clearance in mouse liver microsomes; type: ADME, Microsome
[3] = Distribution coefficient, logD of the compound at pH 7.4 by chromatography; type: physicochemical; details: octanol/water
[4] = Toxicity in human THP1 cells assessed as reduction in cell viability; type: cell-based; details: THP-1 cells
Leishmania donovani [5] = assay: Antileishmanial activity against Leishmania donovani amastigotes infected in human THP1 cells incubated for 96 hrs; type: functional, organism-based; details: THP-1, 96 h
Outline: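 THP-1 cells were infected with L. donovani amastigotes and exposed to compound for 96 h rather than the earlier 72 h. Values are from at least three or four independent replicates.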

Leishmania donovani [6] = assay: Antileishmanial activity against Leishmania donovani infected in mouse assessed as reduction in parasite levels at 30 mg/kg, po qd; set-up: scale not given: the % may be the effect or the level left
[7] = Stability in Balb/C mouse assessed as parent compound level at 50 mg/kg, ip BID after 8 hrs by UPLC Q-TOF analysis; type: ADME, organism-based; details: in vivo
Outline: (§1)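 Balb/C mice received 50 mg/kg ip. Blood/water (1:2) was sampled at set time points, mixed with acetonitrile and centrifuged 5 min at 7000 rpm. Metabolites and parent compound were then analysed. Data are from two runs.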

[8] = Drug metabolism in Balb/C mouse assessed as hydroxylation formation at 50 mg/kg, ip BID by UPLC Q-TOF analysis; type: ADME, organism-based; details: in vivo; outline: as §1
[9] = Drug metabolism in Balb/C mouse assessed as glucuronide adduct formation at 50 mg/kg, ip BID by UPLC Q-TOF analysis; type: ADME, organism-based; details: in vivo; outline: as §1
[10] = Selectivity index, ratio of EC50 for toxicity in human THP1 cells assessed as reduction in cell viability to EC50 for antileishmanial activity against Leishmania donovani amastigotes infected in human THP1 cells incubated for 96 hrs; type: cell-based; details: THP-1 cells, read-out: Ratio EC50

Row | SMILES | Kinetic_solubility [1] | CLH [2] | logD [3] | EC50 [4] | EC50 (Leishmania donovani [5]) | solubility kinetic [1] | chromatographic logD [3] | Activity (Leishmania donovani [6]) | Stability [7] | Drug metabolism [8] | Drug metabolism [9] | selectivity ratio at 96 h [10]
1 | O=C(NCc1ccc(Cl)cc1)c1ccc2cccnc2c1O | 219 µM | 19 mL/min/g | 4.8 | 6.31 µM | 15.8 µM | – | – | – | – | – | – | –
2 | Cc1n[nH]c(-c2nc(-c3ccccc3C(F)(F)F)c3cccnc3c2O)n1 | – | 1.4 mL/min/g | – | > 50.1 µM | 0.1 µM | > 250 µM | 4.3 | – | – | – | – | –
3 | COc1ccc(CNC(=O)c2ncc3cccnc3c2O)cc1 | > 250 µM | 2.6 mL/min/g | 4.2 | > 50.1 µM | 0.501 µM | – | – | – | – | – | – | –
4 | Oc1c(-c2nc(C(O)c3ccccc3)n[nH]2)ncc2cccnc12 (configuration not stated) | > 250 µM | 1.9 mL/min/g | – | > 50.1 µM | 5.01 µM | – | – | – | – | – | – | –
5 | O=C1CCCN1Cc1n[nH]c(-c2ncc3cccnc3c2O)n1 | > 250 µM | < 0.5 mL/min/g | – | > 50.1 µM | > 50.1 µM | – | – | – | – | – | – | –
6 | CCCCCCCCCCCCCCCCOP(=O)([O-])OCC[N+](C)(C)C [MILTEFOSINE] | – | – | – | > 50.1 µM | 3.98 µM | – | – | >99% | – | – | – | –
7 | CNC(=O)c1nc(-c2ccccc2OC)c2cccnc2c1O | 219 µM | 0.9 mL/min/g | 4.2 | 39.8 µM | 10 µM | – | – | – | Stable | Metabolite_Detected | Metabolite_Notdetected | –
8 | O=C(NCc1ccc(Cl)cc1)c1nc(N2CCOCC2)c2cccnc2c1O | – | 24 mL/min/g | – | > 50.1 µM | > 50.1 µM | 219 µM (≈ 87.3 µg/mL) | – | – | – | – | – | –
9 | Oc1c(-c2nc(CN3CCOCC3)n[nH]2)ncc2cccnc12 | 219 µM | 0.8 mL/min/g | 0.5 | > 50.1 µM | – | – | – | – | – | – | – | –
10 | O=C(NCc1ccc(Cl)cc1)c1ncc2ccccc2c1O | 39 µM | 28 mL/min/g | 7.6 | > 50.1 µM | > 50.1 µM | – | – | – | – | – | – | –
11 | Cc1n[nH]c(-c2cc3ncccc3c(-c3ccccc3)n2)n1 | > 250 µM | – | – | > 50.1 µM | > 50.1 µM | – | – | – | – | – | – | –
12 | Cc1n[nH]c(-c2nc(N(C)C)c3cccnc3c2O)n1 | – | 14 mL/min/g | – | > 50.1 µM | 15.8 µM | > 250 µM | -0.6 | – | – | – | – | –
13 | Cc1n[nH]c(-c2nc(N3CCCCS3(=O)=O)c3cccnc3c2O)n1 | – | 0.6 mL/min/g | – | > 50.1 µM | > 50.1 µM | 250 µM (≈ 90.1 µg/mL) | 1.5 | – | – | – | – | –
14 | Oc1c(-c2nnc(Cc3ccc(F)cc3)[nH]2)ncc2cccnc12 | – | – | – | 39.8 µM | 2.51 µM | – | – | – | – | – | – | –
15 | Cc1nnc(C(=O)NC(C)(C)c2nc(C(=O)NCc3ccc(F)cc3)c(O)c(=O)n2C)o1 [RALTEGRAVIR] | > 250 µM | – | – | > 50.1 µM | > 50.1 µM | – | – | – | – | – | – | –
16 | COc1ccccc1-c1nc(C(=O)N[C@H](C)c2ccc(F)cc2)c(O)c(=O)n1C | 173 µM | < 0.5 mL/min/g | 5.5 | > 50.1 µM | > 50.1 µM | – | – | – | – | – | – | –
17 | O=C(NCC1CC1)c1ncc2cccnc2c1O | – | 13 mL/min/g | – | > 50.1 µM | 1.26 µM | – | 3.3 | – | – | – | – | –
18 | COc1ccccc1-c1nc(C(=O)NCC2CC2)c(O)c2ncccc12 | – | 8 mL/min/g | – | > 50.1 µM | 2 µM | > 250 µM | – | – | – | – | – | –
19 | C[C@@H](NC(=O)c1cn(C)c2cccnc2c1=O)c1ccc(F)cc1 | – | 0.7 mL/min/g | – | > 50.1 µM | > 50.1 µM | > 250 µM | – | – | – | – | – | –
20 | COc1ccccc1-c1nc(-c2nnc(C)o2)c(O)c2ncccc12 | > 250 µM | < 0.5 mL/min/g | 3.8 | > 50.1 µM | > 50.1 µM | – | – | – | – | – | – | –
21 | O=C(NCc1ccc(Cl)cc1)c1ncc2cccnc2c1O | > 250 µM | 10 mL/min/g | – | > 50.1 µM | – | – | – | – | – | – | – | –
22 | C[C@@H]1[C@H](O)[C@@H](C)/C=C/C=C/C=C/C=C/C=C/C=C/C=C/[C@H](O[C@@H]2O[C@H](C)[C@@H](O)[C@H](N)[C@@H]2O)C[C@@H]2O[C@](O)(C[C@@H](O)C[C@@H](O)[C@H](O)CC[C@@H](O)C[C@@H](O)CC(=O)O[C@H]1C)C[C@H](O)[C@H]2C(=O)O [AMPHOTERICIN B] | – | – | – | > 1 µM | 0.2 µM | – | – | – | – | – | – | –
23 | COc1ccccc1-c1nc(-c2nc(C)n[nH]2)c(OC)c2ncccc12 | > 250 µM | 2 mL/min/g | 5.7 | > 50.1 µM | 2.51 µM | – | – | – | – | – | – | –
24 | Cc1n[nH]c(-c2ncc3cccnc3c2O)n1 | > 250 µM | 3.3 mL/min/g | 0.73 | > 50.1 µM | > 50.1 µM | – | – | – | – | – | – | –
25 | Oc1c(-c2nnc(Cc3ccc(Cl)cc3)[nH]2)ncc2cccnc12 | 219 µM | 18 mL/min/g | 4.1 | 31.6 µM | – | – | – | – | – | – | – | 100
26 | COc1ccc(CNC(=O)c2nn(C)c3cccnc3c2=O)cc1 | > 250 µM | 0.7 mL/min/g | 1.9 | > 50.1 µM | > 50.1 µM | – | – | – | – | – | – | –
